Lmaj promast = inhibitors of Leishmania major promastigote growth | Leishmania major promastigotes, resazurin fluorescence viability | inhibition, % at 10 µM | actives 9% (n = 200,000) | AID 1063; in the data active = inhibition above about 50%;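 also: promastigotes grown with compound for 44 hours at 28 °C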
Beta apoptosis = beta cell apoptosis inhibition; actives 0.8% (n = 300,000); INS-1E cytokine-induced death, ATP luminescence, 48 h; percent of positive-control rescue, neutral wells zero; protection from apoptosis, % (test concentration not listed);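 active = Every replicate reaches about 75%, or at least half do and their mean reaches it too, limit read from the data; inconclusive = At least half of replicates reach the limit but their mean does not; inactive = Under half of replicates reach the limit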;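 also: 0% = cytokine-treated negative control wells and 100% = positive control rescue; higher means more ATP so stronger rescue from cytokine killing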
T cruzi repl = blocks replication of Trypanosoma cruzi. T. cruzi beta-gal in NIH3T3, luminescence, 90 h. inhibition, % (test concentration not listed). actives 1.4% (n = 300,000). AID 1885;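 active = mean inhibition across valid replicates above about 55%, limit read from the data; inconclusive = mean below that limit but half or more replicates reach it; inactive = mean below it, under half of replicates reach it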;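 also: signal also drops with host cell toxicity which is not excluded here; 0% = plate median of DMSO wells and 100% = zero luminescence signal; higher percent means less beta-gal luminescence so fewer parasites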
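Incubation – ≥90 h infection period, 3 h prior cell attachment · System – NIH/3T3 fibroblasts plus reporter T. cruzi · Doses – compound pinned at 50 nL/well, DMSO · Read-out basis – percent inhibition of parasite-derived β-gal signal · Signal – luminescent β-galactosidase signal after 60 min lysis · Also added – 5000 T. cruzi trypomastigotes/well · Medium – Low-serum DMEM with 2% FBS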
CSC inhib = cancer stem cell inhibition | cancer stem cell-like cells viability, luminescence | inhibition, % at 7.5 µM | actives 1.1% (n = 300,000) | AID 2717; in the data active = inhibition above about 75%; inconclusive = no clear call, values can overlap the other calls; tested in HMLE shEcad cells
SKKanGAS inh = inhibitors of SKKanGAS S. pyogenes growth in kanamycin (SK-promoter or general growth effect) | BacTiter-Glo, 6 h | inhibition, % at 7.5 µM | actives 1.3% (n = 300,000);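 active = mean replicate score, as percent of positive control median, at least 50; inconclusive = mean below 50 but one replicate at or above 50; inactive = mean and every replicate below 50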;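 also: strain carries kanamycin resistance gene driven by streptokinase promoter and grows in 40 µg/ml kanamycin; loss of luminescence reflects streptokinase promoter inhibition or plain growth inhibition; 0% = median of DMSO wells and 100% = positive control at its reference dose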
Mdm2 MdmX PPI = inhibitors of human Mdm2/MdmX interaction; actives 3% (n = 330,000); SaOS-2 split-luciferase Mdm2/MdmX complementation, luminescence; AID 485346; inhibition, % at 8 µM;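 active = inhibition of at least 50% at 8 µM in the primary screen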
Target sequence (O15151 whole entry, looked up): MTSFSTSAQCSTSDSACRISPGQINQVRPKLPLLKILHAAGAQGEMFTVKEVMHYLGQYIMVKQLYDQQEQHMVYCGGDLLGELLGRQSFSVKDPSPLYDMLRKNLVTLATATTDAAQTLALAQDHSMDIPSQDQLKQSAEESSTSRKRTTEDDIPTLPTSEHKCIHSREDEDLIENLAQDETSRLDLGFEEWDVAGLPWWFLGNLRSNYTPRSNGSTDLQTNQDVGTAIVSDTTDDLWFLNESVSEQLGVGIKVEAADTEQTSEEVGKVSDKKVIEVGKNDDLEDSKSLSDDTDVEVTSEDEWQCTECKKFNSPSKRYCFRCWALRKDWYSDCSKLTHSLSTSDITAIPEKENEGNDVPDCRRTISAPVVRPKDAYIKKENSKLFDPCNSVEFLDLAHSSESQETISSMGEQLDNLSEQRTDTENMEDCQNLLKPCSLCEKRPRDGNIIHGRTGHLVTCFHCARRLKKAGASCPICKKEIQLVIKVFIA
Target sequence (Q00987 whole entry, looked up): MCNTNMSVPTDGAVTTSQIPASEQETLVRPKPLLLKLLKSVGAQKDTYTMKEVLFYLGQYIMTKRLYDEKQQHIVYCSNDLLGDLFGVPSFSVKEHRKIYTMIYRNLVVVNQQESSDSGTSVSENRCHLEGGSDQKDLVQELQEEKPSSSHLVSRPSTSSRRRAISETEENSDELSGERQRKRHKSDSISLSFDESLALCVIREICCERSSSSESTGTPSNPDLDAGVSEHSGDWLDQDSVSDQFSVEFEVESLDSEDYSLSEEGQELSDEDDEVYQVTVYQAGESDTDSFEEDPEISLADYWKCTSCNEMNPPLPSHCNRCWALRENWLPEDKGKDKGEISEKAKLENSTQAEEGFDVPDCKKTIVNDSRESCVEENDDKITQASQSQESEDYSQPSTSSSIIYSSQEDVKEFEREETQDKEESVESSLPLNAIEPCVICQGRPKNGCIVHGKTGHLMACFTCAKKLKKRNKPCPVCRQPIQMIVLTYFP
Starred values were filed as active, the others as inactive. Shown are actives, neighbours in structure and some others; about 9.4% of the full set was active somewhere.

For CC1=C(C(=O)Nc2ccccc2)C(c2ccc(C)o2)n2c(s/c(=C\c3ccco3)c2=O)=N1 (stereo not given) the results were Lmaj promast 84*, T cruzi repl 16, SKKanGAS inh 0 and Mdm2 MdmX PPI -29.
COCC1CCCN(Cc2nc(C(c3ccccc3)c3ccccc3)no2)C1 (stereo not given) was read as Lmaj promast 31, Beta apoptosis -1, T cruzi repl 4, CSC inhib 2, SKKanGAS inh 6 and Mdm2 MdmX PPI 10.
For CCN(CC)CCCNC(=O)CSc1c2c(nc3cc(Cl)ccc13)CCCC2 the results were Lmaj promast 100*, Beta apoptosis 0, T cruzi repl 29, CSC inhib 2, SKKanGAS inh -5 and Mdm2 MdmX PPI 10.
Screening Cc1ccc2nc(N/C(N)=N/S(=O)(=O)c3ccc([N+](=O)[O-])cc3)nc(C)c2c1 returned Lmaj promast 99*, Beta apoptosis 5, T cruzi repl 58*, CSC inhib -11, SKKanGAS inh 3 and Mdm2 MdmX PPI 23.
`COc1ccc(C)cc1N=Nc1ccc(O)c2ncccc12` gave Lmaj promast 100*, T cruzi repl inconclusive and SKKanGAS inh 94*.
CN1CCN(NC(=O)c2c(-c3ccccc3)sc3ccccc23)CC1 was read as Beta apoptosis -2, CSC inhib 9 and Mdm2 MdmX PPI -42.
Cn1c(-c2cc(Cl)ccc2O)nc2c1c(=O)[nH]c(=O)n2Cc1ccccc1 was read as Lmaj promast 54*, Beta apoptosis 3, T cruzi repl 19, CSC inhib 2 and Mdm2 MdmX PPI 13.
For COC(=O)[C@@]1(Cc2ccc(OC)cc2)[C@@H]2C(=CC(=O)[C@H]2CC(=O)C(=O)N(C)C)CN1C(=O)c1ccccc1 the results were Lmaj promast 100*, Beta apoptosis -5, CSC inhib 20 and Mdm2 MdmX PPI 25.
Screening Cc1ccc(SC(=O)c2c(C)noc2-c2cc(C)on2)cc1 returned Beta apoptosis -33, T cruzi repl -2, CSC inhib 81*, SKKanGAS inh 6 and Mdm2 MdmX PPI 12.
Cc1ccc(-n2c(=S)[nH]c3c(oc4ccccc43)c2=O)cc1 was read as Lmaj promast -7, Beta apoptosis -1, T cruzi repl -7, CSC inhib -18, SKKanGAS inh -2 and Mdm2 MdmX PPI 6.
Screening COCCNC(=O)c1cccc(S(=O)(=O)N2CC3(C)CC2CC(C)(C)C3)c1 (stereo not given) returned Beta apoptosis 3, T cruzi repl -12, CSC inhib -12, SKKanGAS inh -12 and Mdm2 MdmX PPI 21.
`O=C(Cc1cnn(-c2ccccc2)c1)c1ccc(O)c(O)c1O` gave Lmaj promast -9, Beta apoptosis -6, T cruzi repl -12, SKKanGAS inh 1 and Mdm2 MdmX PPI -23.
`Clc1ccc(-n2cccc2CN2CCc3c([nH]c4ccccc34)C2c2ccccn2)nc1` (stereo not given) gave Lmaj promast 96*, Beta apoptosis -8, T cruzi repl 48, CSC inhib 5, SKKanGAS inh 2 and Mdm2 MdmX PPI -31.
COc1ccc(Nc2nc(N)c([N+](=O)[O-])c(NCCO)n2)cc1 was read as Beta apoptosis 1, T cruzi repl -11, CSC inhib -10, SKKanGAS inh 1 and Mdm2 MdmX PPI 18.
CN(CC(=O)Nc1ccc(F)c(F)c1F)C(=O)C1COc2ccccc2O1 (stereo not given) was read as Beta apoptosis 6, CSC inhib -9 and Mdm2 MdmX PPI 9.
`COc1ccc(C(=O)NCC(=O)OCc2ccc(Cl)cc2Cl)cc1OC` gave Mdm2 MdmX PPI -18.
`CCOC(=O)c1sc(NC(=O)C(CC)Sc2nc3ccccc3[nH]2)nc1C` (stereo not given) gave Lmaj promast 54*, Beta apoptosis -2, T cruzi repl 15, CSC inhib -5, SKKanGAS inh 24 and Mdm2 MdmX PPI 22.
`CSc1ccc(C(=S)N2CCN(C)CC2)cc1` gave Lmaj promast 94*, Beta apoptosis -3, T cruzi repl 3, CSC inhib -8, SKKanGAS inh 9 and Mdm2 MdmX PPI 8.
For Cc1ccc2c(c1)c1nc3ccccc3nc1n2C the results were Beta apoptosis -5, T cruzi repl 10, CSC inhib 0, SKKanGAS inh 19 and Mdm2 MdmX PPI -2.
`Cc1cccc(Cn2c(N3CCN(C)CC3)nc3c2c(=O)n(C)c(=O)n3C)c1` gave T cruzi repl -11, SKKanGAS inh -1 and Mdm2 MdmX PPI -16.
Screening CC1Cc2ccccc2N1C(=S)NC(=O)c1ccc(Cl)cc1Cl (stereo not given) returned Lmaj promast -4, Beta apoptosis 14, T cruzi repl -6, CSC inhib 20, SKKanGAS inh 61* and Mdm2 MdmX PPI 40.
Screening Cn1cccc1CC(=O)NNC(=O)Nc1ccc(Cl)cc1 returned Lmaj promast -5, Beta apoptosis -2, T cruzi repl -2, CSC inhib -13, SKKanGAS inh -10 and Mdm2 MdmX PPI -23.
Screening O=Nc1ccc(O)c2ncccc12 returned Beta apoptosis 43, T cruzi repl 22, CSC inhib 37, SKKanGAS inh 4 and Mdm2 MdmX PPI 34.
COC(=O)[C@@]12CCCN1[C@H](c1ccc(-c3cccc(Cl)c3)c(OC)c1)[C@H]1C(=O)N(C)C(=O)[C@H]12 was read as Beta apoptosis 3, T cruzi repl -2, CSC inhib -2, SKKanGAS inh 66* and Mdm2 MdmX PPI 26.
`CCOC(=O)c1c(C)[nH]c(C(=O)N2CCC(C(=O)OCC)CC2)c1C` gave Beta apoptosis 0, T cruzi repl -6, CSC inhib -5, SKKanGAS inh -1 and Mdm2 MdmX PPI 15.
For COc1cc(CNC2CCCc3ccccc32)cc(OC)c1OC (stereo not given) the results were Lmaj promast 10, Beta apoptosis -2, T cruzi repl -19, CSC inhib -15, SKKanGAS inh 1 and Mdm2 MdmX PPI -20.
Screening CCOC(=O)c1sc2nc(C)cc(C)c2c1N returned Lmaj promast 4, Beta apoptosis 0, T cruzi repl 14, CSC inhib -8, SKKanGAS inh -8 and Mdm2 MdmX PPI -33.
Screening CNc1ccc(Br)cc(C(=O)/C=C/c2cccc(OC)c2)c1=O returned Lmaj promast 57*, T cruzi repl -20, CSC inhib 33, SKKanGAS inh 6 and Mdm2 MdmX PPI 3.
For CCN(c1ccccc1)S(=O)(=O)c1ccc(NC(=S)NC(=O)c2cccs2)cc1 the results were Lmaj promast 85*, Beta apoptosis 5, T cruzi repl 15, SKKanGAS inh 12 and Mdm2 MdmX PPI 21.
Cc1ccc(N2C(=O)CC(N3CCN(C4CCc5ccccc5C4)CC3)C2=O)cc1 (stereo not given) was read as Lmaj promast 87*, Beta apoptosis -7, T cruzi repl 18, CSC inhib -16, SKKanGAS inh 5 and Mdm2 MdmX PPI 4.

Screening data as filed in PubChem BioAssay.
